What was measured:
HUVEC = test: Antiangiogenic activity against VEGF-stimulated HUVEC cells after 72 hrs by BrdU method; type: functional, cell-based; details: Homo sapiens
How it was run: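 HUVEC grown overnight at 37 °C, 5% CO2 in 5% FBS medium on type 1 collagen-coated plates. Medium replaced by serum-free medium with graded inhibitor concentrations, then VEGF (10 ng/ml) added 30 min later. Cells incubated a further 72 h, with BrdU present for the last 18–24 h. IC50 taken as K from the fit y = Vmax(1 − x/(K+x)).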

[1] = target: Vascular endothelial growth factor receptor 2 (Homo sapiens, UniProt P35968); test: Inhibition of VEGFR-2 after 1 hr by fluorescence polarization assay
Chain of Vascular endothelial growth factor receptor 2 (P35968 whole entry): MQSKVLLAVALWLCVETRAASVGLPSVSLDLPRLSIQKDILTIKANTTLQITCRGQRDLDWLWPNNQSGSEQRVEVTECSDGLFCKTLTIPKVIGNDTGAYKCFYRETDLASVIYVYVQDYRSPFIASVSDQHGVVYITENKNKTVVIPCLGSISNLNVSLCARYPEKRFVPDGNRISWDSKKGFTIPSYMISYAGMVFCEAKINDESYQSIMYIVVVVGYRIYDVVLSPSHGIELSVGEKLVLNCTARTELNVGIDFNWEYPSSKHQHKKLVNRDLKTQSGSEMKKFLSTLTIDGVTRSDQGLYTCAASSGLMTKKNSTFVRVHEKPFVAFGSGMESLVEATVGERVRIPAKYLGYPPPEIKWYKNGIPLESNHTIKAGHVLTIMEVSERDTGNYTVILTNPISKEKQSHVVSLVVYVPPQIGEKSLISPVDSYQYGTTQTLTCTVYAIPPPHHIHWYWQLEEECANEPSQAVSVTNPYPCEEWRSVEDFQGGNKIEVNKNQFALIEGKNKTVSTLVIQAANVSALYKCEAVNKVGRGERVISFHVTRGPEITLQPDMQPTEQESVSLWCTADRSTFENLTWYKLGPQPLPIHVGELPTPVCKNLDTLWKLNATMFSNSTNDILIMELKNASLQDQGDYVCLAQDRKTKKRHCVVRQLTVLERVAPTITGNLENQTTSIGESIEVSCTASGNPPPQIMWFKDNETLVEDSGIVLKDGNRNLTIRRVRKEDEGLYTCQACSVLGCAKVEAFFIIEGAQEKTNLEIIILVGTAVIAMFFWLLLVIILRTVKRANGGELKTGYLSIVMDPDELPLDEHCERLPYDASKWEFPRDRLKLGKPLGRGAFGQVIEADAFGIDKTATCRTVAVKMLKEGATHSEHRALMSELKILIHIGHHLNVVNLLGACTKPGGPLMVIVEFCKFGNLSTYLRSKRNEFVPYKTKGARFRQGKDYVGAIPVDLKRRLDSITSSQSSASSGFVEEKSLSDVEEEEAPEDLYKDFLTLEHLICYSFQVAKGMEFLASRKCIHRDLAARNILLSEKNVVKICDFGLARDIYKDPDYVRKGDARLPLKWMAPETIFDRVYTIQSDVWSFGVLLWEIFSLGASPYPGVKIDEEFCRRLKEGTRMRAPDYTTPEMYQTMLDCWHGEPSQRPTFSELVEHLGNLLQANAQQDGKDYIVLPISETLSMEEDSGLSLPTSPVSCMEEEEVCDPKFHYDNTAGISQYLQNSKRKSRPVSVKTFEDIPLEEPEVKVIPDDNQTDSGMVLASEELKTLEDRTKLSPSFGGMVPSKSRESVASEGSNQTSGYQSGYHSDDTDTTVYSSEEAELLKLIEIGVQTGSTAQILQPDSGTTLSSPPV
How it was run: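 VEGFR kinase protein in a fluorescence polarization tyrosine kinase kit. Buffer was 20 mM HEPES pH 7.4, 5 mM MgCl2, 2 mM MnCl2, Na3VO4, ATP, 200 ng/mL enzyme and 1 ng/mL poly(Glu,Tyr) 4:1. After 1 h the reaction was stopped with 6 mM EDTA. Anti-phosphotyrosine antibody and PTK green tracer were added, and FP was read after 30 min at room temperature.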

Row | SMILES | IC50 [1] [nM] | IC50 (HUVEC) [nM]
1 | Cc1csc(C(=O)/C=C/c2cc3cc(C)ccc3nc2Cl)c1 | 169 | 106
2 | Cc1ccc2nc(Cl)c(/C=C/C(=O)c3ccsc3)cc2c1 | 287 | 107
3 | Cc1ccc2nc(Cl)c(/C=C/C(=O)c3ccc(C)s3)cc2c1 | 176 | 128
4 | Cc1ccc2nc(Cl)c(/C=C/C(=O)c3cc(C)sc3C)cc2c1 | 453 | 229
5 | Cc1ccc2nc(Cl)c(/C=C/C(=O)c3ccc(Cl)s3)cc2c1 | 107 | 59.4
6 | Cc1ccc2nc(Cl)c(/C=C/C(=O)c3sccc3Br)cc2c1 | 129 | 61.9
7 | Cc1ccc2nc(Cl)c(/C=C/C(=O)c3ccc(I)s3)cc2c1 | 154 | 129
8 | Cc1ccc2cc(/C=C/C(=O)c3ccsc3)c(Cl)nc2c1 | 208 | 107
9 | Cc1ccc2cc(/C=C/C(=O)c3sccc3C)c(Cl)nc2c1 | 157 | 124
10 | Cc1csc(C(=O)/C=C/c2cc3ccc(C)cc3nc2Cl)c1 | 139 | 98.9
11 | Cc1ccc2cc(/C=C/C(=O)c3cc(C)sc3C)c(Cl)nc2c1 | 561 | 294
12 | Cc1ccc2cc(/C=C/C(=O)c3cc(Cl)sc3Cl)c(Cl)nc2c1 | 73.4 | 21.8
13 | Cc1ccc2cc(/C=C/C(=O)c3ccc(Br)s3)c(Cl)nc2c1 | 104 | 83.6
14 | Cc1ccc2cc(/C=C/C(=O)c3ccc(I)s3)c(Cl)nc2c1 | 148 | 135
15 | Cc1cccc2cc(/C=C/C(=O)c3ccsc3)c(Cl)nc12 | 389 | 291
16 | Cc1ccsc1C(=O)/C=C/c1cc2cccc(C)c2nc1Cl | 267 | 189
17 | Cc1csc(C(=O)/C=C/c2cc3cccc(C)c3nc2Cl)c1 | 233 | 153
18 | Cc1ccc(C(=O)/C=C/c2cc3cccc(C)c3nc2Cl)s1 | 262 | 145
19 | Cc1cc(C(=O)/C=C/c2cc3cccc(C)c3nc2Cl)c(C)s1 | > 1000 | 
20 | Cc1cccc2cc(/C=C/C(=O)c3sccc3Cl)c(Cl)nc12 | 130 | 91.5
21 | Cc1cccc2cc(/C=C/C(=O)c3ccc(Cl)s3)c(Cl)nc12 | 189 | 116
22 | Cc1cccc2cc(/C=C/C(=O)c3sccc3Br)c(Cl)nc12 | 313 | 187
23 | Cc1cccc2cc(/C=C/C(=O)c3ccc(Br)s3)c(Cl)nc12 | 367 | 243

Now from value to molecule, other results behind:

Row | IC50 [1] [nM] | SMILES | IC50 (HUVEC) [nM]
24 | 185 | Cc1ccc2nc(Cl)c(/C=C/C(=O)c3sccc3C)cc2c1 | 127
25 | 87.1 | Cc1ccc2nc(Cl)c(/C=C/C(=O)c3sccc3Cl)cc2c1 | 37.5
26 | 81.4 | Cc1ccc2nc(Cl)c(/C=C/C(=O)c3cc(Cl)sc3Cl)cc2c1 | 26.2
27 | 113 | Cc1ccc2nc(Cl)c(/C=C/C(=O)c3ccc(Br)s3)cc2c1 | 88.4
28 | 130 | Cc1ccc2cc(/C=C/C(=O)c3ccc(C)s3)c(Cl)nc2c1 | 102
29 | 82.7 | Cc1ccc2cc(/C=C/C(=O)c3sccc3Cl)c(Cl)nc2c1 | 34
30 | 92.2 | Cc1ccc2cc(/C=C/C(=O)c3ccc(Cl)s3)c(Cl)nc2c1 | 49.5
31 | 112 | Cc1ccc2cc(/C=C/C(=O)c3sccc3Br)c(Cl)nc2c1 | 61.9
32 | 358 | Cc1cccc2cc(/C=C/C(=O)c3cc(Cl)sc3Cl)c(Cl)nc12 | 295
33 | 482 | Cc1cccc2cc(/C=C/C(=O)c3ccc(I)s3)c(Cl)nc12 | 284

Reference: ChEMBL document CHEMBL1938258, “Discovery and molecular docking of quinolyl-thienyl chalcones as anti-angiogenic agents targeting VEGFR-2 tyrosine kinase” (Bioorg Med Chem Lett, 2012)
